Screens as filed in PubChem.
Runt-SMMHC FRET – inhibitors of human RUNX1 Runt domain binding to CBFb-SMMHC; inhibition, % at 20 µM; 220,000 tested, 0.74% active; Q01196+Q13951; Cerulean-Runt/Venus-CBFb-SMMHC FRET ratio 530/480, 1 h;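 active = mean inhibition across duplicate retests at 20 µM reaching about 50%, limit read from the data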;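 also: inhibitors lower the FRET ratio by blocking Runt binding to CBFb-SMMHC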
Wee1 stabilizer – inhibitors of human Wee1 degradation; HeLa Luc-Wee1K328M stability, luciferase luminescence; 100% = proteasome inhibitor MG132 effect; reporter increase, % at 5 µM; 220,000 tested, 1.2% active;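 active = activation above the mean of all tested compounds plus 3 SD, set per screening run, cut at about 8.8% in these data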;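 also: cells exposed to compound for 20 h before luminescence read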
PHOSPHO1 inh – inhibitors of human PHOSPHO1 phosphatase; Q8TCT1; AID 1565; recombinant PHOSPHO1, absorbance phosphatase assay; 290,000 tested, 1.1% active; inhibition, % at 13.3 µM; in the data active = inhibition above about 60%
Target sequence (Q8TCT1 whole entry, looked up): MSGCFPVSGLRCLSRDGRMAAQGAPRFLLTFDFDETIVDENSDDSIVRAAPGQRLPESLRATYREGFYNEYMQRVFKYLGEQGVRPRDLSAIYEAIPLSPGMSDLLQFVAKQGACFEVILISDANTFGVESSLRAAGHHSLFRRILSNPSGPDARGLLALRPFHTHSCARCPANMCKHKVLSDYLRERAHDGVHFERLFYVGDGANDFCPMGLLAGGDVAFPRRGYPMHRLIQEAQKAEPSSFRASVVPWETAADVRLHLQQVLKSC
RanGTP-Imp inh – disruptors of Ran-importin-beta complex formation – biochemical, FRET, CFP-Ran, YFP-importin-beta, homogeneous, primary screen; cell-free CFP-Ran/YFP-importin-beta FRET ratio; inhibition, % (no concentration beside the values); 300,000 tested, 1.1% active;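 active = more than half of the replicate wells show a fall in the fluorescence ratio signal beyond about 16%, limit read from the data, passing the limit was not always enough; inconclusive = exactly half of the replicate wells pass the set limit; inactive = fewer than half of replicates pass the limit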
HMGR II inh – E. faecalis class II HMG-CoA reductase inhibition | purified E. faecalis HMGR, NADPH absorbance 340 nm kinetic | inhibition, % at 10 µM | 190,000 tested, 0.41% active | AID 1066;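 active = inhibition above a set limit, the median over all tested compounds plus 3 SD, cut at about 9.5% in these data; inconclusive = no clear call, values can overlap the other calls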;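 also: enzyme runs in reverse so mevalonate oxidation gives rising NADPH absorbance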
Runt-CBFb FRET – inhibitors of human RUNX1 Runt domain binding to CBFb | 220,000 tested, 0.46% active | Cerulean-Runt/Venus-CBFb FRET ratio 530/480, 1 h | inhibition, % at 20 µM | AID 1496;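 active = inhibition over about 50% at 20 µM in the single-dose screen, limit read from the data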
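test system = Cerulean-Runt domain fusion protein, energy donor | probe or stimulus = Venus-CBFb binding partner, 100 nM | incubation = two 1 h room-temperature incubations shielded from light | detection = fluorescence energy transfer, 422 nm excitation, 530/480 nm emission | measure = loss of energy transfer signal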
Large screens that a line does not name were inactive. Only some compounds are listed: those with a hit (about 3.4% of all), similar ones and a draw of the others.

Cc1ccc(C(=O)N/C(=C/c2ccco2)C(=O)N2CCOCC2)cc1	none (no result: Runt-SMMHC FRET, Wee1 stabilizer, HMGR II inh, Runt-CBFb FRET)
Cc1onc(-c2ccccc2Cl)c1C(=O)Nc1sc2c(c1C#N)CCC2	RanGTP-Imp inh 45
OCC(O)/C=N/Nc1nc2ccccc2s1 (stereo unspecified)	none
Cc1ccc(C23CC4CC(CC(CC(=O)N5CCOCC5)(C4)C2)C3)cc1	RanGTP-Imp inh 25
CCCn1c(=NC(=O)c2ccc3c(c2)OCO3)c(C#N)cc2c(=O)n3cccc(C)c3nc21	Runt-SMMHC FRET 67, Runt-CBFb FRET 125 (no result: Wee1 stabilizer, RanGTP-Imp inh, HMGR II inh)
Cc1csc2nc(CSc3nc4ccccc4o3)cn12	PHOSPHO1 inh 61 (no result: RanGTP-Imp inh)
CCCc1[nH]n(-c2ccc([N+](=O)[O-])cc2)c(=O)c1C(C)=NCc1ccncc1	none (no result: HMGR II inh)
CCN(CC)CCn1c(=S)[nH]c2ccc(Cl)cc2c1=O	PHOSPHO1 inh 78
CCc1nn(C(C)C(=O)Nc2cccc(C)c2C)c(=O)c2cc3occc3n12 (stereo unspecified)	none
Cc1oc(C)c2c(=O)ccc3c(c12)OC(N)=C(C#N)C3c1ccccc1Cl (stereo unspecified)	RanGTP-Imp inh 28
CCC(C)(C)NC(=O)C(c1ccc(OC)cc1)N(CCOC)C(=O)CCC(=O)Nc1nccs1 (stereo unspecified)	HMGR II inh 10
CN(C(=O)Cn1c(Cl)nc2c1c(=O)n(C)c(=O)n2C)C1CCS(=O)(=O)C1 (stereo unspecified)	none (no result: Runt-SMMHC FRET, Wee1 stabilizer, PHOSPHO1 inh, HMGR II inh, Runt-CBFb FRET)
O=Cc1cn(-c2ccccc2)nc1-c1cc2cc(O)ccc2oc1=O	Runt-SMMHC FRET 57, RanGTP-Imp inh 40, Runt-CBFb FRET 94
COC(=O)C1=C(C(=O)OC)[N+]2=C3N(C(=O)NC2(C)C)[C@H](CO)C[C@@]32c3ccccc3N(Cc3ccccc3)[C@@H]12	none (no result: Runt-SMMHC FRET, Wee1 stabilizer, PHOSPHO1 inh, HMGR II inh, Runt-CBFb FRET)
CC(C)(C)NC(=O)NC(=O)CN1C(=O)NC(c2ccccc2)(c2ccccc2)C1=O	none (no result: Runt-SMMHC FRET, Wee1 stabilizer, HMGR II inh, Runt-CBFb FRET)
CC1CCC/C(=C\Nc2ccc(O)cc2)C1=O (stereo unspecified)	PHOSPHO1 inh 70
COc1cc2ccc(=O)oc2c(O)c1OCC=C(C)C	Runt-SMMHC FRET 62, Runt-CBFb FRET 61
COc1ccccc1N1C(=O)C(Cl)=C(Nc2ccccc2O)C1=O	none
c1cncc(-c2nc3ccccc3s2)c1	RanGTP-Imp inh inconclusive (no result: HMGR II inh)
O=C(Nc1ccc(F)cc1F)Nc1ccc(F)cc1F	none
COc1nc(Oc2ccc(=O)[nH]n2)nc(N2CCOCC2)n1	none
CCOC(=O)/C(=C/c1ccc(N2CCC(c3ccccc3)=N2)cc1)C(C)=O	Runt-SMMHC FRET 79
COC(=O)c1c(NC(=O)C2CCCCC2)sc2c1CCN(C(C)C)C2	RanGTP-Imp inh 56.7 (no result: Runt-SMMHC FRET, Wee1 stabilizer, HMGR II inh, Runt-CBFb FRET)
O=C(N/N=C/c1cccc(F)c1)c1c(O)c2c([nH]c1=O)CCCC2	none
CCCCC1(C)OC(=O)C(=Cc2ccc(-c3ccc(Cl)c(C(=O)O)c3)o2)C(=O)O1 (stereo unspecified)	PHOSPHO1 inh 86 (no result: HMGR II inh)
Cc1ccc(NC(=O)Nc2cccs2)cc1	none
CCOC(=O)N1CCN(C(=O)Nc2sc3nc4n(c(=O)c3c2C)CCC(C)CC4)CC1 (stereo unspecified)	PHOSPHO1 inh 74
COc1ccc(NC2=C(C(C)=O)C(c3ccc(OC)c(OC)c3)C(C(C)=O)C(C)(O)C2)cc1 (stereo unspecified)	RanGTP-Imp inh 164
CC(C)n1c(SCC(=O)NC2CC2)nnc1C1CC1	none (no result: Runt-SMMHC FRET, Wee1 stabilizer, HMGR II inh, Runt-CBFb FRET)
COc1ccc(-c2ccc(SCC(=O)c3ccccc3)nn2)cc1OC	HMGR II inh 11
CCOc1ccc2c(c1)S/C(=C\c1cccs1)C(=O)N2	Wee1 stabilizer 9.0 (no result: HMGR II inh)
O=C(Cn1ccc2ccccc2c1=O)NCCC(=O)Nc1ccc2c(c1)OCCO2	none
Cc1cccc(NC(=O)CSCC(=O)Nc2cc(Cl)ccc2N2CCOCC2)c1	none (no result: Runt-SMMHC FRET, Wee1 stabilizer, PHOSPHO1 inh, HMGR II inh, Runt-CBFb FRET)
NC(=O)c1ccc(-n2nnnc2SCc2ccccc2)cc1	none
CCOc1ccc(NC(=O)CCCN2C(=O)C(c3ccccc3)Oc3cccnc32)cc1 (stereo unspecified)	none (no result: Runt-SMMHC FRET, Wee1 stabilizer, HMGR II inh, Runt-CBFb FRET)
CCOc1ccc(N2CC(C(=O)Nc3ccc4c(c3)OCCO4)CC2=O)cc1 (stereo unspecified)	none (no result: Runt-SMMHC FRET, Wee1 stabilizer, HMGR II inh, Runt-CBFb FRET)
O=C(O)C1CCN(C(=O)CSc2nc3ccccc3s2)CC1	none
COC(=O)C1=C(C)NC2=C(C(=O)C(C(=O)OC)C(c3ccc(OC)cc3)C2)C1c1ccccn1 (stereo unspecified)	Runt-SMMHC FRET 70
O=C(Nc1ccccc1Oc1ccccc1)C1CC1	Wee1 stabilizer 10.3
O=C(c1cc2cc(Br)ccc2o1)N1CCCC1	none
COc1ccc(-c2nnc(SCC(=O)NC(=O)NCc3ccco3)o2)cc1	none
O=C(O)c1cnn(-c2nc(-c3ccc(Br)cc3)cs2)c1C(F)(F)F	none (no result: Runt-SMMHC FRET, Wee1 stabilizer, PHOSPHO1 inh, HMGR II inh, Runt-CBFb FRET)
Cc1[nH][nH]c(=O)c1C(c1c(C)[nH][nH]c1=O)c1cn(Cc2ccccc2Cl)c2ccccc12	HMGR II inh 67
Cn1ccnc1SCC(=O)c1ccc([N+](=O)[O-])cc1	none
O=S(=O)(c1ccccc1S(=O)(=O)N1CCCCC1)N1CCCCC1	Wee1 stabilizer 9.1
CC(C)/C=C/C(=O)N1CCC(N2CCC(C(=O)NCc3ccccn3)CC2)CC1	PHOSPHO1 inh 70 (no result: Runt-SMMHC FRET, Wee1 stabilizer, HMGR II inh, Runt-CBFb FRET)
C=CCN=C1S/C(=C/c2ccc([N+](=O)[O-])cc2)C(=O)N1CC=C	none (no result: HMGR II inh)
Cc1nn(C(=O)c2c(-c3ccccc3)noc2C)c(C)c1N=Nc1cc(C(F)(F)F)cc(C(F)(F)F)c1	none (no result: HMGR II inh)
COc1cc(OC)c(CN2CCC(CO)(CCOc3ccccc3)CC2)c(OC)c1	PHOSPHO1 inh 64.2
Cc1ccc(C2C(C#N)=C(N)SC(N)=C2C#N)c(C)c1	RanGTP-Imp inh 47
CCn1c(C(c2ccccc2)c2ccccc2)n[nH]c1=S	PHOSPHO1 inh 100
COc1cc(C2=NOC(C(=O)Nc3cc(C)on3)C2)cc(OC)c1OC (stereo unspecified)	RanGTP-Imp inh 20 (no result: HMGR II inh)
Cc1ccc(Nc2nc(-c3ccccc3)c(CC(=O)O)s2)cc1	none
O=C(Cc1ccccc1[N+](=O)[O-])NCc1ccc(Cl)cc1Cl	Wee1 stabilizer 9.4
O=C(c1cc(-c2cccs2)nn1-c1ccccc1)N1CCN(S(=O)(=O)c2ccccc2)CC1	none (no result: Runt-SMMHC FRET, Wee1 stabilizer, PHOSPHO1 inh, HMGR II inh, Runt-CBFb FRET)
O=C(Nc1ncc(Cc2cccc([N+](=O)[O-])c2)s1)c1ccco1	PHOSPHO1 inh 60
C=CCn1cnc2c(nnn2-c2cc(C)cc(C)c2)c1=O	none
COc1cc(OC)c2c(=O)c(OC)c(-c3ccc(OC)c(OC)c3)oc2c1	Runt-SMMHC FRET 61
COc1cc(CN2CCC(CO)(CCOc3ccccc3)CC2)cc(OC)c1OC	none
CCOC(=O)CN1C(=O)S/C(=C\c2ccc(-c3ccc(C(=O)O)c(Cl)c3)o2)C1=O	RanGTP-Imp inh 23 (no result: Runt-SMMHC FRET, Wee1 stabilizer, HMGR II inh, Runt-CBFb FRET)
O=C(O)c1ccc(-c2ccc(/C=C3\NC(=O)N(Cc4ccc(Cl)cc4)C3=O)o2)cc1Cl	RanGTP-Imp inh 58
CC(=O)Nc1ccc2c(c1)C(=O)N(c1cccc3ccccc13)C2=O	none (no result: Runt-SMMHC FRET, Wee1 stabilizer, HMGR II inh, Runt-CBFb FRET)
O=C(CSc1ccc2c(c1)OCCO2)Nc1ccc(Cl)cn1	Wee1 stabilizer 11.0
